Source: PubChem (SRMLSC)
This is one part of a sample in which hits are shown more often than they occur.
HCT116 PTEN-null – growth suppression of PTEN-null HCT116, primary screen, cell-based, CellTiter-Glo | hit rate 1.2% among 140,000 | viability, % at 10 µM | HCT116 PTEN-null viability, 60 h; stronger effect = lower value;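 active means viability at or below a set limit, 4 SD under the median of all tested compounds, cut at about 3.7% in these data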;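 further: PTEN knockout HCT116 line with beta catenin targeted HCT116 as companion control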
HCT116 bCat-KO – primary screen for growth suppressors in beta-catenin knockout HCT116 cells (colon tumor, human). hit rate 1.5% among 140,000. viability, % at 10 µM. HCT116 beta-catenin knockout viability, CellTiter-Glo, 60 h; stronger effect = lower value. AID 818, 2007;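 active means viability at or under a set limit, the compound median less 4 SD, cut at about 6% in these data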;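 further: 0% = Hyamine 1622 control at 20 µM and 100% = untreated cell control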
HUVEC inhibit – inhibitors of HUVEC proliferation, primary screen, cell-based, 384-well; CellTiter-Glo luminescence, 72 h; stronger effect = lower value; viability, % at 10 µM (by protocol); hit rate 1.1% among 86,000; AID 648, 2007;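 active means viability at or below 30%; inactive means viability above 30%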;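 further: 100% = median luminescence of DMSO-only cell control wells on each plate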
H69AR inhibit – proliferation blockers of H69AR lung cancer cells, primary screen, cell-based, human, 86K library; H69AR lung tumor viability, ATP luminescence, 72 h; stronger effect = lower value; viability, % at 10 µM; hit rate 6% among 85,000; AID 598, 2007;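 active means viability at or below 40%; inactive means viability above 40%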;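 further: multidrug resistant small cell line overexpressing MRP-1 efflux transporter; 100% = mean luminescence of untreated control wells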
Fibroblast inh – antiproliferative effect on LL 47 fibroblasts – human, LL 47 cells, CellTiter-Glo luminescence, primary screen. LL 47 human lung fibroblast viability, ATP luminescence; stronger effect = lower value. viability, % at 10 µM. hit rate 1.1% among 85,000. AID 719, 2007;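 active means viability at or below 50% in the single dose screen; inactive means viability above 50%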;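 further: compound exposure lasted 72 h before the ATP readout; 100% = median luminescence of untreated cell-only wells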
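Material: Human LL 47 lung fibroblast cells | Input: 1,150 cells/well | Buffer or medium: IMEM plus 15% FBS | Compound dosing: 0.1% DMSO in all compound wells | Times: Overnight cell rest, 72 h compound treatment at 37 °C | Signal: CellTiter-Glo luminescence measuring cellular ATP | Measure: % viability versus median cells-only luminescence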
* marks the source's active call; other numbers are inactive results; . = not tested or not shown.

SMILES | HCT116 PTEN-null | HCT116 bCat-KO | HUVEC inhibit | H69AR inhibit | Fibroblast inh
Cc1cc(C)n(-c2nc3ccccc3nc2N2CCC(C)CC2)n1 | 72 | 68 | 120 | 90 | 94
COc1ccccc1NC(=O)c1ccc(NC(=O)CSc2nnnn2C)cc1 | 91 | 81 | 97 | 2.2* | 104
N#C/C(=C(/O)CN1CCOCC1)c1nc(-c2ccccc2)cs1 | 96 | 94 | 102 | 84 | 96
N#CCC(=O)N1CCn2c1nc1ccccc12 | 96 | 94 | 98 | 97 | 89
O=C(Nc1ccc2c(c1)OCO2)NC1(C(F)(F)F)Oc2ccccc2O1 | 87 | 75 | 80 | 26* | 93
C/C(Cl)=C/Cn1c(N2CCCC2)nc2c1c(=O)n(C)c(=O)n2C | 91 | 86 | 92 | 33* | 86
Cn1nc(CC(=O)NCc2ccc(F)cc2)c2ccccc2c1=O | 74 | 69 | 104 | 97 | 93
Cc1nc2ccc(S(=O)(=O)Nc3ccccc3C)cc2s1 | 56 | 56 | 67 | 33* | 91
O=C1c2[nH]nc(-c3ccccc3O)c2C(c2ccccc2)N1Cc1ccco1 (centres undefined) | 76 | 81 | 91 | . | 91
CCCCOc1ccccc1NC(=O)CC1Nc2ccccc2NC1=O (centres undefined) | . | . | 86 | 40* | 98
C/C(=N/NC(=O)c1sc(NS(=O)(=O)c2ccccc2)nc1C)c1ccc(F)cc1 | 92 | 86 | . | . | .
O=C(Nc1ccc2oc(-c3ccc(Cl)c(Cl)c3)nc2c1)c1ncn[nH]1 | 0.9* | 1.0* | . | . | .
CCn1c(SCC(=O)Nc2sc3c(c2C(N)=O)CCC(C)C3)nnc1-c1ccco1 (centres undefined) | 90 | 92 | 100 | 87 | 108
C/C(=N\OC(=O)NC(C)C)c1sc(-c2ccc(Cl)cc2)nc1C | 50 | 53 | . | . | .
COc1cccc(NC(=O)CN2CCN(c3ccc(F)cc3)CC2)c1 | 90 | 100 | 109 | 28* | 95
CCCCCn1c(=N)n(CC(O)COc2ccccc2OC)c2ccccc21 (centres undefined) | 4 | 2.6* | . | . | .
CCc1cccc(Nc2cc(C)nc3ncnn23)c1 | 93 | 91 | 94 | 89 | 92
CCC(=O)N(Cc1cc2cc(OC)ccc2[nH]c1=O)c1ccc(C)cc1C | 65 | 67 | 94 | . | 91
O=C(CSc1nc(-c2ccccc2)c(-c2ccccc2)[nH]1)NCCN1C(=O)CSC1=O | 12 | 10 | 31 | 21* | 55
COc1ccc(N2C(=O)NC3CC2(C)Oc2ccc(Cl)cc23)cc1OC (centres undefined) | 72 | 77 | 96 | 26* | 91
O=C(COc1nc2ccccc2nc1N1CCOCC1)NC1CCCCC1 | 92 | 97 | . | . | .
Cc1ccccc1OCCCCn1cnc2ccccc21 | 21 | 17 | 46 | 74 | 103
O=[N+]([O-])c1cc(/C=N/Nc2nc3ccccc3[nH]2)c(O)cc1O | 6 | 5.2* | . | . | .
O=c1cc(CO)oc(C(Nc2ccccn2)c2ccc(C(F)(F)F)cc2)c1O (centres undefined) | 86 | 80 | 91 | 19* | 89
COc1ccc(CCC(=O)Nc2nc3ccccc3[nH]2)cc1OC | 94 | 103 | 93 | 90 | 100
SMILES | HCT116 PTEN-null | HCT116 bCat-KO | HUVEC inhibit | H69AR inhibit | Fibroblast inh
C=CCn1cnc2scc(-c3ccc(C)cc3)c2c1=O | 107 | 102 | 91 | 94 | 96
CCCCN(C)S(=O)(=O)c1ccc(C(=O)Nc2nnc(-c3cccs3)o2)cc1 | 13 | 15 | 5.1* | 35* | 66
O=C(c1ccc(Cn2cc(Cl)cn2)cc1)N1CCN(c2ccccc2)CC1 | 89 | 84 | 99 | 69 | 100
COc1cccc(CN(C)CC(=O)NC(=O)NCc2ccco2)c1 | 99 | 100 | 101 | 93 | 107
CCCCC(=O)Nc1cccc2c1C(=O)N(c1ccccc1)C2=O | 109 | 99 | 98 | 96 | 90
N#Cc1ccccc1/C=N/Nc1nc(-c2ccccc2)c2cc(Br)ccc2n1 | 6 | 2.1* | . | . | .
NC(=O)c1c(NC(=O)CSc2nnc(Cc3ccccc3)n2Cc2ccco2)sc2c1CCC2 | 73 | 78 | 79 | 5.6* | 85
COc1ccc(C(=O)NNC(=O)c2ccccc2[N+](=O)[O-])cc1Br | 105 | 92 | . | . | .
N#Cc1nc(-c2ccc(OCc3ccccc3)cc2)oc1N1CCC(C(N)=O)CC1 | 102 | 92 | 29* | 37* | 80
O=[N+]([O-])c1cccnc1N1CCC(c2cc(-c3cccc(C(F)(F)F)c3)n[nH]2)CC1 | 49 | 65 | 3.7* | 34* | 101
Cc1cc2c(c(=O)n1Cc1cccnc1)C(c1cccs1)C(C#N)=C(N)O2 (centres undefined) | 94 | 107 | 92 | 32* | 97
COC(=O)c1cc(NC(=O)CSc2nnc(CN3CCOCC3)n2C)ccc1Cl | 80 | 77 | 93 | 102 | 73
O=C(c1ccc2c(c1)OCO2)n1nnc2ccccc21 | 95 | 88 | 102 | 68 | 96
O=C(Nc1ccc(F)cc1)Nc1ccc(N2CCCC2)c(S(=O)(=O)Nc2ccccc2Cl)c1 | 1.9* | 2.8* | . | . | .
COc1cccc(-c2nnc(NC(=O)c3ccccc3Br)o2)c1 | . | . | 78 | 34* | 93
Cc1cccc(C(=O)Nc2ccc(O)c3c(=O)cc(-c4ccccc4Cl)oc23)c1 | 74 | 79 | . | . | .
COc1ccccc1CNC(=O)c1nn(-c2ccc(C)cc2)c(=O)c2c1c1ccccc1n2C | 64 | 67 | 71 | 5.2* | 62
COC(=O)c1ccc2nc(C)c(C)nc2c1 | 95 | 98 | . | . | .
CCOC(=O)COc1ccc(S(=O)(=O)Nc2ccc3c(c2)OCO3)cc1 | 99 | 112 | 41 | 100 | 63
Cc1ccc(C)c(N(C)S(=O)(=O)c2cccc3nsnc23)c1 | 94 | 95 | 102 | 92 | 93
COc1ccc(C(c2nnnn2C2CCCC2)N2CCC(C)CC2)c(OC)c1 (centres undefined) | 64 | 64 | 101 | 62 | 93
CCC(C)NC(=O)CCn1c(-c2ccccc2)cc(C(C)=O)c1C (centres undefined) | 102 | 96 | . | . | .
CSC1=N/C(=C\c2ccc(C)s2)C(=O)S1 | 98 | 86 | . | . | .
Cc1ccc(-n2c(=O)c3c4c(sc3n3c(C)nnc23)COC(C(C)C)C4)cc1 (centres undefined) | . | . | 103 | 101 | 92
Clc1cccc(/C=N/Nc2ncnc3ccccc23)c1 | 7 | 2.8* | . | . | .
COc1ccc(NC(=O)c2cc(-c3cc(C)cc(C)c3O)n[nH]2)cc1Cl | 4 | 10 | 44 | 21* | 97
C/C(=C1/SC(N2CCOCC2)=NC1=O)c1ccc(Cl)cc1 | 83 | 91 | 87 | 96 | 96
Cn1c(C(O)c2ccccc2F)nc(Cl)c1Cl (centres undefined) | 89 | 109 | 100 | 94 | 97
